These results are taken from ChEMBL document CHEMBL1152903, “Synthesis and activity of N-oxalylglycine and its derivatives as Jumonji C-domain-containing histone lysine demethylase inhibitors” (Bioorg Med Chem Lett, 2009).

SMILES strings stand for the structures. Calls of active or inactive are those of the source. No cut-off for these calls is given here.

Assay [1] addresses T1, Lysine-specific demethylase 4D (Homo sapiens) (UniProt Q6B0I6).
T1 sequence (whole entry): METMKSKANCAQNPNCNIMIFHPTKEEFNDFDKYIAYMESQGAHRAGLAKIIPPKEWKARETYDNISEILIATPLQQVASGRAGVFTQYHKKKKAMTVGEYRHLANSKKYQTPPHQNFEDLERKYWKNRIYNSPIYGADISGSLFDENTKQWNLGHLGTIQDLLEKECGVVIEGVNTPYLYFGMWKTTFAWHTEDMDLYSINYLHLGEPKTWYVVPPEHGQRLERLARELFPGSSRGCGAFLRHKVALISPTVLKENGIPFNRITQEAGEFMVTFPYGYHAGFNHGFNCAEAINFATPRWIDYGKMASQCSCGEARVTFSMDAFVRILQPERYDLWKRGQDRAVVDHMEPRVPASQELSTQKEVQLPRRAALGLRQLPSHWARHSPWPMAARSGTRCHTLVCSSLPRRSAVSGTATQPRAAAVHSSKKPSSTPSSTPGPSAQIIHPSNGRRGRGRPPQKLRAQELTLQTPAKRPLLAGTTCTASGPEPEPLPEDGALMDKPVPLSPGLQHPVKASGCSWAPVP
The assay is described as follows: Inhibition of JMJD2D-mediated H3K9 demethylation activity at 3 mM. Put shortly: (§1)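 Full-length GST-JMJD2D, expressed in E. coli and purified on glutathione-agarose, was incubated with histones, α-ketoglutarate, 2 mM ascorbate and 0.2 mM (NH₄)₂Fe(SO₄)₂ in 50 mM Hepes pH 7.4 with 50 mM NaCl and 50 mM KCl. Inhibitor in DMSO, or DMSO alone, was present for 2 h at 37 °C. H3K9me₃ was detected by Western blot with ECL, with H4K20me₁ as a control.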

The target of assay [2] is T1, Lysine-specific demethylase 4D (Homo sapiens). The assay is described as follows: Inhibition of JMJD2D-mediated H3K9 demethylation activity at 1 mM. Put shortly: as §1
The target of assay [3] is T2, Lysine-specific demethylase 4A (Homo sapiens) (UniProt O75164).
T2 sequence (whole entry): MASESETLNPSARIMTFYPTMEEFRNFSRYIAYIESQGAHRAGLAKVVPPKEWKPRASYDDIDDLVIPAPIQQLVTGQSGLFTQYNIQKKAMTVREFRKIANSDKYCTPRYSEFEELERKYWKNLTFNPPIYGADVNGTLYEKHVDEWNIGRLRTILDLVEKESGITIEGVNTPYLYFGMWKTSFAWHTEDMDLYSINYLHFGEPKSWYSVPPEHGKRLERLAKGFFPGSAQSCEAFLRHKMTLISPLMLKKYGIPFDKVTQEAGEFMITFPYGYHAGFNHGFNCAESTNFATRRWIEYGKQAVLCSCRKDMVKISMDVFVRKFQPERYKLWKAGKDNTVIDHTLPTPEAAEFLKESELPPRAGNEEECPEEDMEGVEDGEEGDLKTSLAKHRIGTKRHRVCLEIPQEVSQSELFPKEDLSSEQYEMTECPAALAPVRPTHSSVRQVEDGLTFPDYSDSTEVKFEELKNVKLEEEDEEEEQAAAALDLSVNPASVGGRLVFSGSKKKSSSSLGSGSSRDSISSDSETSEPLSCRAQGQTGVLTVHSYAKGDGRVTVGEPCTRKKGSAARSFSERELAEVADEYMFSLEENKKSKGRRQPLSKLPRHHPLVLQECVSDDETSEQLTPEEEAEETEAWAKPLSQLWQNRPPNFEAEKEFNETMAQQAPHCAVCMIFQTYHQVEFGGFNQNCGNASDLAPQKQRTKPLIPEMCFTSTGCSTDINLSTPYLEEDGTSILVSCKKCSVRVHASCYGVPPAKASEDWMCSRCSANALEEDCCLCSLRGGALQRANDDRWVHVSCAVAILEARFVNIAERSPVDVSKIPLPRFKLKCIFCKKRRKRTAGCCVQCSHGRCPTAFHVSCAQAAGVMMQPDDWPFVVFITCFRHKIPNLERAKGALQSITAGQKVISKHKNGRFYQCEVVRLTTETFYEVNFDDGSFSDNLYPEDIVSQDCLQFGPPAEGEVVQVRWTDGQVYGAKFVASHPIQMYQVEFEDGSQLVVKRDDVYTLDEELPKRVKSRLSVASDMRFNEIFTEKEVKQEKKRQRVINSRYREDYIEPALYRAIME
The assay can be described thus: Inhibition of JMJD2A-mediated H3K9 demethylation activity at 1 mM. Put shortly: (§2)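 GST fusions of JMJD2A (aa 2–350) or JMJD2C (aa 2–352), made in E. coli and purified on glutathione-agarose. Each was incubated with histones in 50 mM Hepes pH 7.4, 50 mM NaCl, 50 mM KCl, 2 mM ascorbate, 0.2 mM (NH₄)₂Fe(SO₄)₂ and α-ketoglutarate, with inhibitor in DMSO or DMSO alone, 1 h at 37 °C. Read-out was anti-H3K9me₃ Western blot with ECL; H4K20me₁ served as a control.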

The target in assay [4] is T3, Lysine-specific demethylase 4C (Homo sapiens) (UniProt Q9H3R0).
T3 sequence (whole entry): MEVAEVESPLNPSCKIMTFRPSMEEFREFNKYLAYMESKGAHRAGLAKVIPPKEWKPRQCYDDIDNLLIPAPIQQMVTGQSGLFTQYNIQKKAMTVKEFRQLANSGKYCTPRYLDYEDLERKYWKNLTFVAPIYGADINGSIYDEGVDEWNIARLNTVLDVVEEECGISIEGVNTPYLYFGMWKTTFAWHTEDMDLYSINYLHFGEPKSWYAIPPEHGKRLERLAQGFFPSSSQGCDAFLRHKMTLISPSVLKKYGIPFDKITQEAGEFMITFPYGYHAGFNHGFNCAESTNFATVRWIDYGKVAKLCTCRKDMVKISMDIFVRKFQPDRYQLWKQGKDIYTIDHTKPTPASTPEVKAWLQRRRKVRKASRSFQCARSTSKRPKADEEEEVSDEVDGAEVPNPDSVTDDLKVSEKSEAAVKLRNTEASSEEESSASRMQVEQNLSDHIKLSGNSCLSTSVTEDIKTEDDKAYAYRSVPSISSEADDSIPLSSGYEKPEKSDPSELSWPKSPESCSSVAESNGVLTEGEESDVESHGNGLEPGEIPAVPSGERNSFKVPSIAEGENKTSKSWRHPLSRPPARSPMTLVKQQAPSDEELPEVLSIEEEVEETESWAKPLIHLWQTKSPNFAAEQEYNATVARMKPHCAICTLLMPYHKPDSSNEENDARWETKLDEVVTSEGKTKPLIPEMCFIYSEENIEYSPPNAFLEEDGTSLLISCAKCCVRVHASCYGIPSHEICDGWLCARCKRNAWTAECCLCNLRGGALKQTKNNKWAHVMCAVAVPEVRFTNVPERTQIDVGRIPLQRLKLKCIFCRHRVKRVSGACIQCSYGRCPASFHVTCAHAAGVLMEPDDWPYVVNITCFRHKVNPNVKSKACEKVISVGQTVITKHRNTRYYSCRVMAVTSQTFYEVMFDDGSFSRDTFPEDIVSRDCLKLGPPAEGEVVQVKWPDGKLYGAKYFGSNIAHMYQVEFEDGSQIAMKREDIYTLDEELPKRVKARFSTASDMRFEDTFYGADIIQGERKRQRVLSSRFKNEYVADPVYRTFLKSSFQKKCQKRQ
The assay can be described thus: Inhibition of JMJD2C-mediated H3K9 demethylation activity at 3 mM. Put shortly:
as §2

The target of assay [5] is T2, Lysine-specific demethylase 4A (Homo sapiens). The assay is described as follows: Inhibition of JMJD2A-mediated H3K9 demethylation activity at 3 mM. Put shortly: as §2
In assay [6] the target is T3, Lysine-specific demethylase 4C (Homo sapiens). The assay can be described thus: Inhibition of JMJD2C-mediated H3K9 demethylation activity at 1 mM. Put shortly: as §2
For assay [7], the target named is Lysine-specific demethylase 4C (Homo sapiens) (UniProt Q9H3R0). The assay is described as follows: Inhibition of JMJD2-mediated H3K36 demethylation in human 293T cells at 2.5 mM.
Assay [8] has as its target T3, Lysine-specific demethylase 4C (Homo sapiens). The assay is described as follows: Inhibition of JMJD2C-mediated H3K36 demethylation in human 293T cells at 2.5 mM. The format is cell-based. Put shortly:
(§3)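 293T cells were transfected with or without Flag-JMJD2C by calcium phosphate coprecipitation; the precipitate was washed off with PBS after 12 h. Cells were grown 12 h in DMEM + 10% FCS under 10% CO₂, then for 24 h in fresh medium containing inhibitor in DMSO or 1% DMSO. Lysates were boiled in Laemmli buffer and histone methylation was assessed by Western blotting.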

Assay [9] has the same target. The assay can be described thus: Inhibition of JMJD2C-mediated H3K9 demethylation in human 293T cells at 2.5 mM. The format is cell-based. Put shortly: as §3
The target in assay [10] is Lysine-specific demethylase 4C (Homo sapiens) (UniProt Q9H3R0). The assay is described as follows: Inhibition of JMJD2-mediated H3K9 demethylation in human 293T cells at 2.5 mM.
For assay [11], the target named is T3, Lysine-specific demethylase 4C (Homo sapiens). The assay can be described thus: Inhibition of JMJD2C-mediated H3K36 demethylation in human 293T cells at […]. The format is cell-based. Put shortly:
as §3

Assay [12] has the same target. The assay is described as follows: Inhibition of JMJD2C-mediated H3K9 demethylation in human 293T cells at […]. The format is cell-based. Put shortly:
as §3

`O=C(O)CNC(=O)C(=O)O`: the Histone_modification entry in [1], in [2], in assay [3], in assay [4], in assay [5] and in [6] was “Active” each time.
For the compound `COC(=O)CNC(=O)C(=O)OC`, the Histone_modification result in assay [7], in assay [8], in assay [9] and in [10] was “Active” throughout.
Consider `CN(C)c1ccc(CCCN(CC(=O)O)C(=O)C(=O)O)cc1`, for which the Histone_modification entry in assay [2] is “Active”. The Histone_modification result in [3] and in assay [6] was “inactive” throughout. Further, the Histone_modification entry in assay [4] and in assay [5] was “Active-partial” throughout.
`CN(C)c1cccc(CN(CC(=O)O)C(=O)C(=O)O)c1`: the Histone_modification result in [1], in assay [4] and in assay [5] was “Active” throughout. In addition, the Histone_modification entry in assay [3] and in assay [6] was “inactive” in each case.
As to `COC(=O)CCC(=O)OC`, the Histone_modification result in assay [11] and in assay [12] was “inactive” in each case.
Consider `CN(C)c1ccc(CCN(CC(=O)O)C(=O)C(=O)O)cc1`, for which the Histone_modification entry in assay [1], in [2], in assay [4] and in assay [5] was “Active” throughout. Further, the Histone_modification result in assay [3] and in assay [6] was “inactive” in each case.
Turning to `CN(C)c1ccc(CN(CC(=O)O)C(=O)C(=O)O)cc1`, the Histone_modification result in assay [1], in assay [2], in [4] and in assay [5] was “Active” in each case. Besides, the Histone_modification result in [3] and in [6] was “inactive” each time.
As for `COC(=O)CN(Cc1ccc(N(C)C)cc1)C(=O)C(=O)OC`, the Histone_modification entry in assay [8] and in assay [9] was “inactive” each time. In assay [10], the Histone_modification entry is “Active”.
